From ChEMBL document CHEMBL4513216, “Probing the Open Global Health Chemical Diversity Library for Multistage-Active Starting Points for Next-Generation Antimalarials” (ACS Infect Dis, 2020) come the findings set out here.

The series in a line: Toxicity liver stage against HepG2, at 10uM. Type of series: cell-based. Conditions: human, HepG2-A16-CD81EGFP cells; read-out: INHIBITION
Also on record: test concentration 10 uM, cell line HepG2-A16-CD81EGFP. An outline of the steps:
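Uninfected HepG2-A16-CD81EGFP cells, 3 × 10^3 per well, 1536-well, plated on prespotted compound at 10 μM final, parasite-free screening media added to match infected plates; puromycin 10 μM positive, DMSO 0.5% negative; run in parallel with 48 h PbLuc assay at 37 °C, 5% CO2; viability by CellTiter-Glo luminescence, normalized to controls.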
With `O=C1CC(NS(=O)(=O)c2cccc(F)c2)CN1` (stereo unspecified), the cytotoxicity at 10 µM was -5.89%.

As for `NC(=O)C1CCN(C(=O)CCn2ccc3ccc(Br)cc32)CC1`, the cytotoxicity at 10 µM was -5.85%.

With `Cc1ccc2c(c1)c(C)cc(=O)n2CC(=O)O`, the cytotoxicity at 10 µM turned out to be 3.1%.

`CN1C(=O)CO[C@H]2CCN(C(=O)Cc3ccc4c(c3)CCCC4)CC[C@@H]21`: the cytotoxicity at 10 µM came to 4.45%.

Take `CC(NC(=O)c1cc(C(C)C)[nH]n1)C(=O)Nc1ccccc1` (stereo unspecified): the cytotoxicity at 10 µM amounted to 10.8%.

On to `Cc1cccc(CS(=O)(=O)Cc2ccn(C)c(=O)c2)c1`, for which the cytotoxicity at 10 µM turned out to be 2.29%.

On to `CCS(=O)(=O)NC1CCCN(c2cc(C)ccc2F)C1=O` (stereo unspecified), for which the cytotoxicity at 10 µM was 3.07%.

For `CCC1CCCCN1S(=O)(=O)c1c(C)noc1C` (stereo unspecified), the cytotoxicity at 10 µM is -9.35%.

`CC(=O)NCc1ccc(S(=O)(=O)NC(=O)c2ccc3c(c2)COC3)s1`: the cytotoxicity at 10 µM is -1.8%.

In the case of `CCC(C)C(=O)N(CC(=O)OC)c1cccc(C)n1` (stereo unspecified), the cytotoxicity at 10 µM was -4.31%.

As for `CC(Cn1cccn1)NC(=O)CCc1nc(C(C)(C)C)no1` (stereo unspecified), the cytotoxicity at 10 µM was found to be 14.5%.

With `O=C(COc1ccc2c(c1)OCC2O)NCc1ccco1` (stereo unspecified), the cytotoxicity at 10 µM is 0.878%.

Regarding `CC(Oc1cccc(Cl)c1)C(=O)Nc1cnn(CC(=O)NC2CC2)c1` (stereo unspecified), the cytotoxicity at 10 µM stood at 1.73%.

Take `CC(CO)NC(=O)Nc1ccc(Cl)cc1OCC(F)(F)F` (stereo unspecified): the cytotoxicity at 10 µM is 5.32%.

As for `COc1ccccc1N1CCCC(NC(=O)Nc2cccnc2)C1` (stereo unspecified), the cytotoxicity at 10 µM was found to be 9.86%.

For `CCOCCc1nc(-c2cnn3c(C)cc(C)nc23)no1`, the cytotoxicity at 10 µM amounted to 3.53%.

`CC(SCC(=O)NCCC#N)c1ccc(Cl)cc1` (stereo unspecified): the cytotoxicity at 10 µM came to 10.6%.

For the compound `O=C1CC(N(C(=O)c2ccc(Oc3ccccc3)cc2)C2CC2)C(=O)N1` (stereo unspecified), the cytotoxicity at 10 µM was -2.94%.

Take `COc1c(CNCc2ccccc2CN2CCOCC2)c(C)nn1C`: the cytotoxicity at 10 µM was -0.686%.

With `Cn1nnc(C2(NC(=O)c3ccccc3)CCCC2)n1`, the cytotoxicity at 10 µM was -10.5%.

Turning to `Cc1cc(C(=O)N(CCN(C)C)Cc2ccc(Cl)cc2)no1`, the cytotoxicity at 10 µM was 0.242%.

In the case of `COc1cc(C(=O)N(C)Cc2nccn2CC(F)(F)F)ccc1C`, the cytotoxicity at 10 µM is -4.24%.

As to `Cc1cc(C(=O)CN(Cc2cccnc2)CC2CCCO2)c(C)[nH]1` (stereo unspecified), the cytotoxicity at 10 µM is -1.26%.

Consider `CC(NCCN1CCN(C(=O)C2CCCC2)CC1)c1ccccn1` (stereo unspecified), for which the cytotoxicity at 10 µM was -2.17%.

For `O=C(NS(=O)(=O)c1ccc2c(c1)CCC2)C1COCCO1` (stereo unspecified), the cytotoxicity at 10 µM was found to be 10.4%.

In the case of `N#Cc1ccsc1C(=O)N1CCCCC1Cn1cccn1` (stereo unspecified), the cytotoxicity at 10 µM came out at 3.36%.

`CCC1c2ccccc2CCN1C(=O)c1ccnc(C(=O)OC)c1` (stereo unspecified): the cytotoxicity at 10 µM was -2.72%.

Turning to `O=C1N(CC2CC2)C(c2c[nH]nc2-c2cccnc2)NC12CCCC2` (stereo unspecified), the cytotoxicity at 10 µM is -2.16%.

Consider `Cc1nc(CNC(=O)CCN2CCN(c3ccccc3)CC2)oc1C`, for which the cytotoxicity at 10 µM is -4.04%.

Regarding `CCNC(=O)N(Cc1ccoc1)C1CCCCC1`, the cytotoxicity at 10 µM is -0.986%.

Regarding `COc1ncccc1CNC(=O)C1CC(=O)N(C)C1` (stereo unspecified), the cytotoxicity at 10 µM is -14.6%.

As for `CC(C)(C)NC(=O)NC(=O)CNc1c(F)cccc1N1CCCC1`, the cytotoxicity at 10 µM is 12.2%.

As to `Cc1ccc(C)c2c(C)c(C(=O)NCCC(=O)N3CCOCC3)oc12`, the cytotoxicity at 10 µM worked out at 1.04%.

`CC(C)N(C)CCNC(=O)NCc1ccccc1-n1cccn1`: the cytotoxicity at 10 µM was -7.57%.

Take `CC(C)c1noc(CS(=O)(=O)CC(=O)NCc2ccccc2)n1`: the cytotoxicity at 10 µM was -10.5%.

For the compound `O=C1CN(Cc2nnc(-c3ccc(Br)o3)o2)CCN1`, the cytotoxicity at 10 µM is 13.5%.

Take `CC(C)NC(=O)c1ccc2nnc(C3CCN(S(C)(=O)=O)C3)n2c1` (stereo unspecified): the cytotoxicity at 10 µM worked out at 3.5%.

As to `Cc1ccc(C(=O)N2C[C@@H](OCc3cccnc3)[C@H]3OCCC[C@H]32)o1`, the cytotoxicity at 10 µM turned out to be 4.74%.

Consider `CCc1cc(NCCN2CCNC2=O)n2nc(C)c(C)c2n1`, for which the cytotoxicity at 10 µM is -5.81%.

`CCc1nc(C)c(C(=O)N(C)Cc2cnc3ccccn23)o1`: the cytotoxicity at 10 µM is -1.94%.

In the case of `Cc1cc(C)n(Cc2cc(C(=O)N3CCCC3c3nccs3)n[nH]2)n1` (stereo unspecified), the cytotoxicity at 10 µM is -5.08%.

Turning to `O=C1NCCN(Cc2ccoc2)C1CC(=O)N1CCc2sccc2C1` (stereo unspecified), the cytotoxicity at 10 µM was -3.45%.

Turning to `Cc1ncsc1CCN(C)Cc1cc2n(n1)CCN(Cc1ncc[nH]1)C2`, the cytotoxicity at 10 µM was -22.2%.

Turning to `CCC(=O)Nc1ccc(OCC(=O)N(C)C(C)c2ccon2)cc1` (stereo unspecified), the cytotoxicity at 10 µM was determined as 5.22%.

As to `CN(CCCc1cnn(C)c1)C(=O)Nc1cccc(C#N)c1`, the cytotoxicity at 10 µM was -0.828%.

For `CNc1ncc(CN(C)C(=O)CCc2cc3n(n2)CCCNC3)cn1`, the cytotoxicity at 10 µM is -13.5%.

As to `COC(=O)c1cc(OCC2CCC2)cc(C(=O)N[C@H]2CCCC[C@@H]2O)c1`, the cytotoxicity at 10 µM was -2.94%.

Turning to `CC(C)(C)c1ncc(C(=O)N2CCC(N3CCSCC3)CC2)c(O)n1`, the cytotoxicity at 10 µM worked out at 0.382%.

On to `CN1CCC(N2CCCC(C(=O)N3Cc4ccccc4C3)C2)CC1` (stereo unspecified), for which the cytotoxicity at 10 µM was found to be 5.19%.

Consider `Cc1[nH]c(=O)[nH]c(=O)c1CC(=O)N1CCC(Oc2ccc(F)cc2)CC1`, for which the cytotoxicity at 10 µM was 4.42%.

For `CC(=O)NCc1cc2n(n1)CCN(Cc1cccc(Cl)c1F)C2`, the cytotoxicity at 10 µM came out at 7.65%.

Take `CCNC(=O)N1CCC(Cc2cccc(C(N)=O)c2)C1` (stereo unspecified): the cytotoxicity at 10 µM was found to be 2.92%.

Consider `COCC1CCN(S(=O)(=O)c2ccc(C(=O)NCC(F)F)cc2)C1` (stereo unspecified), for which the cytotoxicity at 10 µM amounted to 6.95%.

`c1cc(-c2cn[nH]c2)ccc1CN1CCCCC1`: the cytotoxicity at 10 µM worked out at 1.58%.

On to `CC(O)C(=O)N1CCC(c2nccn2Cc2cscn2)CC1` (stereo unspecified), for which the cytotoxicity at 10 µM was 0.557%.

`CCC1CN(C(=O)c2cccc(O)c2)CCC(=O)N1Cc1ccccc1` (stereo unspecified): the cytotoxicity at 10 µM amounted to 6.78%.

On to `COC1CCN(C(=O)Cn2cccc(C(F)(F)F)c2=O)C1` (stereo unspecified), for which the cytotoxicity at 10 µM was 2.23%.

Consider `O=C(NCC1=CCCCC1)C(c1cccnc1)N1CCOCC1` (stereo unspecified), for which the cytotoxicity at 10 µM was -8.4%.

As to `CC(C)N1CCC(CC(=O)NCCc2cc(O)ncn2)CC1`, the cytotoxicity at 10 µM is 6.36%.

Turning to `O=C(NCCCNc1ccc(C(F)(F)F)cn1)c1ccccc1`, the cytotoxicity at 10 µM was -6.07%.

Consider `CCn1c(C(=O)N2CCN(C(=O)NC(C)C)CC2)cc2ccccc21`, for which the cytotoxicity at 10 µM was -1.94%.

Take `Cc1ccc(-c2nc(CNCCn3cccn3)cs2)o1`: the cytotoxicity at 10 µM is -5.9%.

On to `N#CC1(C(=O)N2CCN(Cc3ccon3)CC2)CCC1`, for which the cytotoxicity at 10 µM was -5.97%.

Regarding `COc1ccc(C2=CCN(C(=O)CN(C)CC(N)=O)CC2)cc1`, the cytotoxicity at 10 µM was -9.19%.

With `Cc1ccc(CNC(=O)CCSCc2csc(C)n2)cn1`, the cytotoxicity at 10 µM was -10%.

Take `COc1cc(CN(C)[C@@H]2COC[C@H]2c2ccc(F)cc2)cc(OC)c1`: the cytotoxicity at 10 µM worked out at 7.67%.

For the compound `c1coc(CN2CCc3nnc(COc4cncnc4)n3CC2)c1`, the cytotoxicity at 10 µM came to 4.15%.

On to `c1cnc(NCc2nnn3c2CN(CC2CC2)CCC3)nc1`, for which the cytotoxicity at 10 µM was -0.536%.

For the compound `Cc1ccc2c(c1)C1(CCN(C(=O)C3CC3)CC1)CC2N1CCOCC1` (stereo unspecified), the cytotoxicity at 10 µM was -128%.

As to `COc1ccc(F)cc1C(=O)N1C[C@@H]2CC[C@H]1CN(c1ncccn1)C2`, the cytotoxicity at 10 µM was determined as 4.24%.

`Cc1nc[nH]c1CN1C[C@H]2CC[C@@H](C1)N(C(=O)c1cnn(C)c1)C2`: the cytotoxicity at 10 µM stood at 2.42%.
